Source: PubChem (Johns Hopkins Ion Channel Center)
An excerpt weighted towards active compounds, which were near 3.5% of everything screened.
RGS4 pot = RGS4 potentiation or activation. B-score at 10 µM. HEK293 M3R/inducible RGS4, carbachol calcium flux Fluo4; hits give low values. 310,000 compounds, 0.92% hits;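 active means B-score of the integrated calcium signal more than 4 SD below the library mean, with starting fluorescence not abnormally high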;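 further: negative B-score means reduced calcium response which marks RGS4 activation or potentiation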
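Also added: carbachol at ECmax as muscarinic agonist stimulus; Assay system: HEK293 cells with stable M3R and inducible RGS4; Timing: overnight RGS4 induction, 30 min dye load 37 °C, 20 min compound RT; Measured by: Fluo4-AM (2 µM) calcium-flux fluorescence, kinetic read.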
MrgX1 antag = human MrgX1 receptor antagonism, primary screen. Q96LB2. MRGX1-HEK293 calcium flux, Fluo-4, BAM8-22 antagonism; hits give low values. B-score at 10 µM. 310,000 compounds, 1.3% hits;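 active means calcium-response B-score plate-corrected more than 3 library SD below zero, starting fluorescence within 5 deviations, no agonist response on first addition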;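 further: peak minus trough fluorescence over baseline after final BAM8-22 challenge near maximal dose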
Target sequence (Q96LB2 whole entry, looked up): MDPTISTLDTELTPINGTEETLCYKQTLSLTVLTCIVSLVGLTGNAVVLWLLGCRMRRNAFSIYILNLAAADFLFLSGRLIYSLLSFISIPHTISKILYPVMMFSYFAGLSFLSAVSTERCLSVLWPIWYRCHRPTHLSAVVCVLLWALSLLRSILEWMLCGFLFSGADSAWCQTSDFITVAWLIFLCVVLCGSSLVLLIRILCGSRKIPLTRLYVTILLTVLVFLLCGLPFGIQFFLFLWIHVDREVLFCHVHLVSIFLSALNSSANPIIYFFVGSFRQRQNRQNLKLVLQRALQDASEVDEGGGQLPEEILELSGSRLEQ
RGS4 block = inhibitors of human RGS4. 310,000 compounds, 0.45% hits. AID 463165. P49798. B-score at 10 µM. HEK293 M3R/RGS4 inducible, Fluo-4 calcium flux; hits give high values; triggered by carbachol at its EC20;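 active means B-score, a plate-corrected calcium signal, over three deviations above library mean, with baseline fluorescence within five deviations of library mean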;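 further: RGS4 expression induced by doxycycline in cells with stable M3 receptor; B-score is computed from the integrated fluorescence ratio over baseline after carbachol; higher B-score means a larger calcium signal and so more RGS4 inhibition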
Target sequence (P49798 whole entry, looked up): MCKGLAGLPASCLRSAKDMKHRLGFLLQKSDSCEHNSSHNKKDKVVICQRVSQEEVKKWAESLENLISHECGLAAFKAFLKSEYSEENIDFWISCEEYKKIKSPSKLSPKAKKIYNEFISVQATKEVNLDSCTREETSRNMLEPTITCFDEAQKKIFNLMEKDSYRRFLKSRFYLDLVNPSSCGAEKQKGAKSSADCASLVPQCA
MrgX1 allo act = human MrgX1 positive allosteric modulation, primary screen; Q96LB2; MrgX1-HEK293, Fluo-4 calcium flux, FDSS; hits give high values; B-score at 10 µM; 310,000 compounds, 0.63% hits;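 active means plate-corrected calcium response at least 3 library SD above typical, normal starting fluorescence, not activating the receptor alone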;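 further: compound read alongside a low EC10 to EC30 dose of BAM8-22 agonist; peak minus trough fluorescence over baseline measured at the second addition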
MrgX1 agonist = agonists of human MrgX1 receptor; Q96LB2; MrgX1-HEK293 cells, Fluo-4 calcium fluorescence, agonist mode; hits give high values; 310,000 compounds, 0.44% hits; B-score at 10 µM;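 active means calcium response B-score plate-corrected fluorescence ratio at least 3 library SD, with starting fluorescence B-score inside 5 SD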
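Material: MrgX1-expressing HEK293 cells; input: 15,000 cells per well; doses: test compound given as first of three sequential additions; schedule: overnight plating before 1 h dye loading; technique: Fluo-4 NW calcium-flux fluorescence, kinetic read; evaluation: baseline-normalised fluorescence change ratio, B-scored; control set: plate-wise positive and negative controls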
MrgX1 allo conf = confirmation of human MrgX1 receptor positive allosteric modulators | shares compounds with MrgX1 allo act | MrgX1-HEK293, Fluo-4 calcium fluorescence, FDSS | activation (ratio percentage), % at 10 µM | 1,200 compounds, 13% hits;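 active means ratio at least 3 SD above the weak peptide control, stable starting fluorescence, no direct agonism earlier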;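 further: compound followed by low BAM8-22 agonist challenge near EC20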
MrgX1 antag conf = human MrgX1 receptor antagonism, re-confirmation screen | 2,300 compounds, 19% hits | remaining BAM8-22 calcium response % of control (hits give low values), % at 10 µM | MrgX1-HEK293, BAM8-22 calcium flux, Fluo-4; hits give low values | shares compounds with MrgX1 antag;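 active means remaining agonist calcium response no higher than 100% minus 3 SD of agonist-only control wells, with starting fluorescence near control levels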;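 further: agonist BAM8-22 given at a near maximal EC90 to ECmax level; peak minus minimum fluorescence divided by baseline after agonist addition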
HEK293 Ca flux = counter-screen for MrgX1 antagonists: effect in parental HEK293 cells; shares compounds with MrgX1 antag; Fluo-4 calcium fluorescence, FDSS; fluorescence ratio F(max-min)/F0 at 10 µM; 4,000 compounds, 2% hits; AID 624111;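 active means duplicate-averaged calcium fluorescence ratio at least three times the standard deviation of buffer wells, a nonspecific response in parental cells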
HEK293 Ca counter = activity in parental HEK293 cells without MrgX1; parental HEK293 calcium flux, Fluo-4 fluorescence ratio; hits give high values; fluorescence ratio F(max-min)/F0 at 10 µM; AID 624114; shares compounds with MrgX1 antag; 4,000 compounds, 0.4% hits;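 active means calcium fluorescence ratio, averaged over duplicates, at least 3 SD of the buffer-well ratio, meaning a nonspecific response in receptor-free cells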;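 further: untransfected parental HEK293 lacking MrgX1 used as counterscreen for MrgX1 allosteric activators; fluorescence change taken during the second addition on a kinetic imager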
HEK293 Ca cntr2 = MrgX1 activator counter-screen hit in parental HEK293 cells; shares compounds with MrgX1 antag; Fluo-4 calcium fluorescence (FDSS); hits give high values; fluorescence ratio F(max-min)/F0 at 10 µM; 4,000 compounds, 8.7% hits; AID 624115;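 active means calcium fluorescence ratio at least three times the spread of buffer wells, meaning a non-specific response in parental cells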
Of the large screens only hits and unclear results are named; the others gave an inactive call (follow-up assays come after a bar, where shown); ! = a repeat was not active.

O=c1c2ccccc2nc(/C=C/c2ccccc2)n1CCCO	MrgX1 allo act 11 | MrgX1 allo conf inactive | HEK293 Ca flux inactive | HEK293 Ca counter inactive | HEK293 Ca cntr2 inactive
NC(=O)c1ccc(NC(=O)CCc2nc3sc4c(c3c(=O)[nH]2)CCCC4)cc1	none
COC(=O)C1N[C@@H]([C@@H](NC(=O)COc2ccccc2)C(=O)NCc2ccsc2)SC1(C)C (some centres undefined)	none
O=C(Nc1nc2ccccc2s1)C1CCCN1S(=O)(=O)c1ccc(Cl)cc1 (centres undefined)	none
CC(=O)Nc1ccc(S(=O)(=O)Nc2cc3c(cc2C(C)=O)OCO3)cc1	none
CC1CCN(C(=O)c2ccc(-c3ccccc3Cl)o2)CC1	MrgX1 allo act 7.64 | MrgX1 allo conf inactive | HEK293 Ca flux inactive | HEK293 Ca counter inactive | HEK293 Ca cntr2 inactive
CCOc1ccccc1N1CCN(C(=O)Nc2cccc(Cl)c2)CC1	MrgX1 allo act 11 | MrgX1 allo conf inactive | HEK293 Ca flux inactive | HEK293 Ca counter inactive | HEK293 Ca cntr2 inactive
COc1ccc(CCNc2nc(-c3ccncc3)cs2)cc1OC	MrgX1 antag -5.14, MrgX1 allo act 7.34 | MrgX1 allo conf inactive | MrgX1 antag conf 78.5% | HEK293 Ca flux inactive | HEK293 Ca counter inactive | HEK293 Ca cntr2 inactive
COc1ccc(-c2ccc(CCC(=O)O)o2)cc1	none
O=C(c1ccc(N2CCN(C3CC(=O)N(Cc4cccs4)C3=O)CC2)cc1)c1cccnc1 (centres undefined)	MrgX1 antag -5.1, MrgX1 allo act 9 | MrgX1 allo conf 3.0% | MrgX1 antag conf 84% | HEK293 Ca flux inactive | HEK293 Ca counter inactive | HEK293 Ca cntr2 inactive
Cc1ccc([N+](=O)[O-])cc1S(=O)(=O)Nc1ccc(-c2ccc(N3CCOCC3)nn2)cc1	MrgX1 allo act 28.8 | MrgX1 allo conf 8.1% | HEK293 Ca flux inactive | HEK293 Ca counter inactive | HEK293 Ca cntr2 inactive
Cc1cc2nc3n(c2cc1C)CC1CC(C(=O)NCc2cccc(C(F)(F)F)c2)N(C)C31 (centres undefined)	MrgX1 antag -5.5 | MrgX1 antag conf inactive | HEK293 Ca flux inactive | HEK293 Ca counter inactive | HEK293 Ca cntr2 inactive
COC(=O)C1=C(N)c2c(F)cccc2C1(C#N)c1ccc(F)cc1 (centres undefined)	MrgX1 allo act 8.44 | MrgX1 allo conf inactive | HEK293 Ca flux inactive | HEK293 Ca counter inactive | HEK293 Ca cntr2 inactive
Cc1ccc(C)n1-n1c(C)nc2sc(-c3ccccc3)cc2c1=O	MrgX1 allo act 19 | MrgX1 allo conf inactive | HEK293 Ca flux inactive | HEK293 Ca counter inactive | HEK293 Ca cntr2 inactive
O=S(=O)(Nc1ncnc2c1oc1ccccc12)c1ccc(Cl)s1	MrgX1 allo act 19 | MrgX1 allo conf inactive | HEK293 Ca flux inactive | HEK293 Ca counter inactive | HEK293 Ca cntr2 inactive
COc1c(Cl)cccc1-c1cn2ccc(C)cc2n1	MrgX1 allo act 14.8 | MrgX1 allo conf inactive | HEK293 Ca flux inactive | HEK293 Ca counter inactive | HEK293 Ca cntr2 inactive
O=C(COc1ccc(S(=O)(=O)N2CCOCC2)cc1)N1CCN(c2ccccc2)CC1	none
CC(=O)Cc1nsc(NC(=O)c2ccc(-c3cc(Cl)ccc3Cl)o2)n1	MrgX1 allo act 40 | MrgX1 allo conf 32% | HEK293 Ca flux inactive | HEK293 Ca counter inactive | HEK293 Ca cntr2 inactive
COc1ccccc1NC(=S)N1CCn2cccc2C1c1cccnc1 (centres undefined)	none
CN1C(=O)c2ccc(N3CCCC3)cc2C1=O	none
Oc1ccc(C2CNCCc3c2cc(O)c(O)c3Cl)cc1 (centres undefined)	MrgX1 allo act 6.74! | MrgX1 allo conf inactive | HEK293 Ca flux inactive | HEK293 Ca counter inactive | HEK293 Ca cntr2 inactive
CC(C)OC(=O)C1C(=O)CC(C)(O)C(C(=O)OC(C)C)C1c1ccc([N+](=O)[O-])cc1 (centres undefined)	none
CCn1c(/C=C/c2ccccc2)nc2ccccc2c1=O	MrgX1 allo act 7.7 | MrgX1 allo conf inactive | HEK293 Ca flux inactive | HEK293 Ca counter inactive | HEK293 Ca cntr2 inactive
Cc1ccc2[nH]c(=O)c(CN(CC3CCCO3)C(=O)c3cccs3)cc2c1 (centres undefined)	MrgX1 allo act 35.5 | MrgX1 allo conf inactive | HEK293 Ca flux inactive | HEK293 Ca counter inactive | HEK293 Ca cntr2 inactive
COc1ccc(-c2oc3ccccc3c2C(=O)OCc2ccc(O)cc2)cc1	none
NC(=O)c1nsc(C(=O)N(c2cccc(F)c2)C(C(=O)NC2CCCC2)c2ccc(O)cc2)c1N (centres undefined)	none
COc1ccc(OC)c(S(=O)(=O)N2CCC(C(=O)N(C)Cc3ccccc3)CC2)c1	none
COc1cc(/C=C2/C(C)=C(C#N)c3nc(N)c(C#N)c(C)c32)ccc1OCC(=O)O	none
Cc1c(CCC(=O)NCCCCCC(=O)O)c(=O)oc2c(C)c3oc4c(c3cc12)CCCC4	none
CC(=O)Nc1ccc(-n2c(=O)c3ccccc3c3ccccc3c2=O)cc1	none
O=C(COC(=O)c1ccc(NS(=O)(=O)c2ccc(Br)s2)cc1)NC1CCCC1	MrgX1 allo act 19 | MrgX1 allo conf inactive | HEK293 Ca flux inactive | HEK293 Ca counter inactive | HEK293 Ca cntr2 inactive
O=C(NCCCNC(=O)c1cnccn1)c1ccc(Cl)c(Cl)c1	none
Cc1ccn2cc(-c3ccc(Br)cc3)nc2c1	MrgX1 allo act 14.7 | MrgX1 allo conf inactive | HEK293 Ca flux inactive | HEK293 Ca counter inactive | HEK293 Ca cntr2 inactive
O=C(CN1CCN(Cc2ccccc2)CC1)NC(=O)NC1CCCCC1	none
CCn1c(/C=C/c2ccc(F)cc2)nc2ccccc2c1=O	none
CCCc1ccc(OCC(=O)Nc2cc(S(=O)(=O)CC)ccc2O)cc1	MrgX1 allo act 24.2 | MrgX1 allo conf inactive | HEK293 Ca flux inactive | HEK293 Ca counter inactive | HEK293 Ca cntr2 inactive
CSc1nc2ccccc2n1Cc1cccc([N+](=O)[O-])c1	none
COc1cc(SC)ccc1C(=O)OCC(=O)N1CCCC1	MrgX1 allo act 11 | MrgX1 allo conf inactive | HEK293 Ca flux inactive | HEK293 Ca counter inactive | HEK293 Ca cntr2 inactive
NS(=O)(=O)c1ccc(NS(=O)(=O)c2ccc3c(c2)OCCO3)cc1	none
CCOC(=O)C(=O)Nc1nnc(CCc2ccccc2)s1	MrgX1 allo act 7.7 | MrgX1 allo conf inactive | HEK293 Ca flux inactive | HEK293 Ca counter inactive | HEK293 Ca cntr2 inactive
Cc1cc(C)n(-c2ccc(C(=O)O)cc2)n1	none
CCN1C(=O)CSC1=NC1C2CC3CC(C2)CC1C3 (centres undefined)	MrgX1 allo act 13.7 | MrgX1 allo conf inactive | HEK293 Ca flux inactive | HEK293 Ca counter inactive | HEK293 Ca cntr2 inactive
